Experimental findings from ChEMBL document CHEMBL1129540, “Synthesis and cytotoxicity of 1,2-disubstituted naphth[2,3-d]imidazole-4,9-diones and related compounds” (1996) are described below.

Common to all, as to type: functional
The test system of one experiment is MDA-N. The experiment can be described thus: In vitro inhibitory activity against breast MDA-N cancer cell line. The conditions noted are these: Homo sapiens. In short, it runs like this: (§1)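 Tested in the National Cancer Institute's in vitro disease-oriented tumor cell line screen. Dose-response curves were recorded for each cell line, and values are reported as log GI50, the compound concentration that inhibits cell growth by 50%.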

In another experiment the test system is HL-60. The experiment can be described thus: In vitro inhibitory activity against leukemia HL-60(TB) cancer cell line. To be noted: Homo sapiens. In short, it runs like this:
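Tested in the NCI in vitro disease-oriented human tumour cell line screen. Growth inhibition was read from dose-response curves and reported as log GI50, the compound concentration that inhibits cell growth by 50%.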

Another experiment has as its system ACHN. Nature of the experiment: In vitro inhibitory activity against renal ACHN cancer cell line. The conditions noted are these: Homo sapiens. Put shortly:
as §1

The subject of the next experiment is RXF 393. The experiment can be described thus: In vitro inhibitory activity against renal RXF-393 cancer cell line. To be noted: Homo sapiens. In short, it runs like this:
as §1

Another experiment deals with Malme-3M. Nature of the experiment: In vitro inhibitory activity against melanoma MALME-3M cancer cell line. The conditions noted are these: Homo sapiens. In short, it runs like this:
as §1

The test system of a further experiment is NCI-H522. The experiment can be described thus: In vitro inhibitory activity against non small lung […]H522 cancer cell line. The conditions noted are these: Homo sapiens. Put shortly: as §1
The subject of a further experiment is HCT-116. The experiment can be described thus: In vitro inhibitory activity against colon HCT116 cancer cell line. To be noted: Homo sapiens. Put shortly:
as §1

In a further experiment the test system is COLO 205. Nature of the experiment: In vitro inhibitory activity against colon COLO-205 cancer cell line. The conditions noted are these: Homo sapiens. Put shortly: as §1
Another experiment relates to OVCAR-3. The experiment can be described thus: In vitro inhibitory activity against ovarain OVCAR-3 cancer cell line. The conditions noted are these: Homo sapiens. In short, it runs like this:
as §1

For another experiment, the system named is PC-3. Nature of the experiment: In vitro inhibitory activity against prostate PC-3 cancer cell line. To be noted: Homo sapiens. In short, it runs like this: as §1
A further experiment deals with IGROV-1. The experiment can be described thus: In vitro inhibitory activity against ovarain IGROV1 cancer cell line. To be noted: Homo sapiens. Put shortly:
as §1

In another experiment the test system is U-251. Nature of the experiment: In vitro inhibitory activity against CNS U-251 cancer cell line. The conditions noted are these: Homo sapiens. In short, it runs like this: as §1
For the next experiment, the system named is K562. Nature of the experiment: In vitro inhibitory activity against leukemia K-562 cancer cell line. The conditions noted are these: Homo sapiens. Put shortly:
as §1

For a further experiment, the system named is MCF7. The experiment can be described thus: In vitro inhibitory activity against breast MCF-7 cancer cell line. To be noted: Homo sapiens. In short, it runs like this:
as §1

A further experiment relates to HOP-92. Nature of the experiment: In vitro inhibitory activity against non small lung HOP-92 cancer cell line. To be noted: Homo sapiens. In short, it runs like this: as §1
A further experiment has as its system UACC-62. Nature of the experiment: In vitro inhibitory activity against melanoma UACC-62 cancer cell line. To be noted: Homo sapiens. In short, it runs like this: as §1
The next experiment relates to SF-539. Nature of the experiment: In vitro inhibitory activity against CNS SF-539 cancer cell line. The conditions noted are these: Homo sapiens. Put shortly: as §1
Another experiment deals with DU-145. Nature of the experiment: In vitro inhibitory activity against prostate DU-145 cancer cell line. The conditions noted are these: Homo sapiens. In short, it runs like this: as §1
Experiment [1] in a line: In vitro inhibitory activity against small cell lung DMS 114 cancer cell line. To be noted: Homo sapiens, Cancer cell lines. Put shortly: as §1
The nature of experiment [2]: In vitro inhibitory activity against small cell lung DMS 273 cancer cell line. To be noted: Homo sapiens, Cancer cell lines. In short, it runs like this: as §1

Turning to `CC/N=C1/C(=O)c2ccccc2C(O)=C1NC(=O)c1cc(OC)cc(OC)c1`, the 50% growth inhibitory concentration (GI50) in the experiment on MDA-N was 120 nM; in the experiment with HL-60 it was 407 nM; in the experiment on ACHN it was 977 nM; with RXF 393, 324 nM; in the experiment with Malme-3M, 776 nM; in the experiment with NCI-H522 it was 372 nM. The 50% growth inhibitory concentration (GI50) is 417 nM with HCT-116; 3470 nM with COLO 205; 525 nM in the experiment on OVCAR-3; 380 nM with PC-3; 1550 nM in the experiment on IGROV-1; 525 nM in the experiment on U-251. Moreover, the GI50 with K562 was 490 nM; in the experiment with MCF7, 372 nM; in the experiment on HOP-92, 1120 nM; with UACC-62, 355 nM; in the experiment with SF-539, 1910 nM; in the experiment on DU-145, 2690 nM.

As to `CCn1c(C)nc2c1C(=O)c1ccccc1C2=O`, the concentration for 50% growth inhibition (GI50) with HL-60 is 16600 nM; in the experiment on RXF 393 it was 27500 nM; in the experiment with Malme-3M, 2510 nM; in experiment [1] it was 275 nM; in the experiment with NCI-H522, 240 nM; in [2], 1660 nM. Also, the 50% growth inhibitory concentration (GI50) in the experiment with HCT-116 is 1230 nM; in the experiment with COLO 205 it was 355 nM; with OVCAR-3, 50.1 nM; with IGROV-1, 2040 nM; in the experiment on U-251 it was 1910 nM; in the experiment on K562, 1660 nM. Moreover, the GI50 was 676 nM with MCF7, 1620 nM in the experiment with HOP-92, 4900 nM in the experiment with UACC-62 and 2690 nM in the experiment with SF-539.

Take `O=C(Cc1ccccc1F)NC1=C(Cl)C(=O)c2ccccc2C1=O`: the 50% growth inhibitory concentration (GI50) is 282 nM with HL-60; 479 nM in the experiment on ACHN; 166 nM with RXF 393; 1700 nM with Malme-3M; 174 nM in [1]; 214 nM in the experiment with NCI-H522. Moreover, the GI50 is 1290 nM in experiment [2]; 427 nM in the experiment on HCT-116; 1910 nM in the experiment with COLO 205; 933 nM in the experiment on OVCAR-3; 676 nM in the experiment with IGROV-1; 331 nM with U-251. Also, the 50% growth inhibitory concentration (GI50) in the experiment with K562 was 295 nM; in the experiment with HOP-92, 1100 nM; in the experiment on UACC-62, 331 nM; with SF-539, 240 nM.
